mIAP inh – inhibitors of mouse IAP, primary screen, biochemical, luminescence, uHTS. inhibition, % at 10 µM. purified mouse IAP, CDP-Star luminescence, 30 min. 330,000 compounds, 0.2% hits. AID 2806, 2010;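 active = inhibition of at least 40% at 10 µM in the primary screen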;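 also: plate controls were DMSO with enzyme for no effect and no enzyme wells for full effect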
hIAP inh – human IAP inhibitors, primary screen, biochemical, luminescence, uHTS; inhibition, % at 10 µM; Intestinal-type alkaline phosphatase (Homo sapiens), P09923; 330,000 compounds, 0.12% hits; purified IAP, CDP-Star luminescence, 30 min;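 active = inhibition reaching a set limit with compound at 10 µM in the primary screen, cut at about 35% in these data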;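 also: plate controls were DMSO wells with enzyme for no effect and no-enzyme buffer wells for full effect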
Target sequence (P09923 whole entry, looked up): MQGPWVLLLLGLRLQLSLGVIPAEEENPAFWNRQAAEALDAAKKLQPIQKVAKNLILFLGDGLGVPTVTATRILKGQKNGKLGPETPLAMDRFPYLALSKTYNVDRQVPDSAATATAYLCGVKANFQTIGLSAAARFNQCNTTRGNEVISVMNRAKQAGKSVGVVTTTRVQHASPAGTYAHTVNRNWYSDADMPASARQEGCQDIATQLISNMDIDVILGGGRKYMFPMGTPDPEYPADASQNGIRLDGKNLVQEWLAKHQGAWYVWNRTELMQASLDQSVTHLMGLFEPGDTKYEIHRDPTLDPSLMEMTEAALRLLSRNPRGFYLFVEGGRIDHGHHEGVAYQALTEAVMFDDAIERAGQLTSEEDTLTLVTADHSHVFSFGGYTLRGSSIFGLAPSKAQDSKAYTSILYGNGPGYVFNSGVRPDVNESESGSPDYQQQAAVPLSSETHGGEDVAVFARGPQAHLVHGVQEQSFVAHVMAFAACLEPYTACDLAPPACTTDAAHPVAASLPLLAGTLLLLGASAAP
bIAP activator – bovine intestinal alkaline phosphatase activators, primary screen, biochemical, bovine IAP, CDP-star luminescence; activation factor at 20 µM; purified bovine IAP, 30 min; hits give high values; fold of DMSO-control signal, blank-subtracted; AID 1016, 2008; alkaline phosphatase, intestinal [Bos taurus]; 200,000 compounds, 0.17% hits;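 active = activation factor of 2 or more at 20 µM, a signal rise over negative controls twice the positive control's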
mIAP activ – activators of mouse IAP, primary screen, biochemical, luminescence, uHTS. muIAP, CDP-Star luminescence, 30 min; hits give high values; 1 = vehicle-only enzyme signal, 0 = enzyme-free wells. activation factor at 10 µM. 330,000 compounds, 0.24% hits. intestinal alkaline phosphatase [Mus musculus]. AID 2805, 2010;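 active = activation factor of at least 2 at 20 µM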
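also added = chemiluminescent substrate CDP-Star | test system = mouse IAP enzyme | signal = chemiluminescence readout | compound = DMSO-dissolved test compounds | incubation = 30 min at room temperature | benchmarks = DMSO wells, no-enzyme wells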
bIAP inh – bovine intestinal alkaline phosphatase inhibitors, primary screen, selectivity assay for TNAP inhibitor project, biochemical, bovine IAP, CDP-star luminescence. purified bovine IAP, 30 min. inhibition, % at 20 µM. 190,000 tested, under 10 active. AID 1019, 2008;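 active = over 50% inhibition of intestinal alkaline phosphatase at 20 µM in the single-dose screen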
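System: Purified bovine intestinal alkaline phosphatase (IAP) enzyme | Input: IAP diluted 1/65,000,000 in the well | Also added: CDP-star chemiluminescent phosphatase substrate, 30 µM final | Dosing: 20 µM single dose | Times: Enzyme reaction for 30 min at room temperature | Detection: Luminescence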
hIAP activ – human IAP activators, primary screen, biochemical, luminescence, uHTS. Intestinal-type alkaline phosphatase (Homo sapiens), P09923. 330,000 compounds, 0.16% hits. activation factor at 10 µM. purified human IAP, CDP-Star luminescence, 30 min; hits give high values; 1 = vehicle-only enzyme, 0 = enzyme-free background. AID 2524, 2010;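 active = activation factor of the enzyme at least 2-fold when tested at 20 µM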
Starred values were filed as active, the others as inactive; i = inactive; . = not tested or not shown. In the library only some 0.72% were active in any assay of this set; here they are far more common.

SMILES	mIAP inh	hIAP inh	bIAP activator	mIAP activ	bIAP inh	hIAP activ
CCn1c(NCc2cc(Br)ccc2NS(=O)(=O)c2ccc(C)cc2)nc2ccccc21	-110	-7	1.5	2.1*	-45	1.1
COc1ccc(Cl)cc1NC(=S)NCCSc1ccc(C)cc1	-160	-28	0.8	2.6*	21	1.3
OCCN1CCN(CC(O)COc2ccc3ccccc3c2)CC1 (stereo unspecified)	3	10	2.9*	0.97	-188	0.9
O=C(CCNS(=O)(=O)c1ccccc1)NNC(=O)c1csc(N2CCOCC2)n1	19	-91	.	0.81	.	1.9
Cc1cccc(NC(=S)NC2CC3CCCC(C2)N3Cc2cccs2)c1 (stereo unspecified)	-488	10	1.2	5.9*	-20	0.9
FC(F)(F)Oc1ccc(NC(=S)Nc2ccc(OC(F)(F)F)cc2)cc1	-3	-6	.	1	.	1.1
CCN(Cc1ccccc1)c1ccc(N=Nc2nn(C)c(C)c2[N+](=O)[O-])cc1	34	35	0.9	0.66	6	0.65
Cc1ccc(-n2ncc(C(=O)Nc3cc(Cl)cc(Cl)c3)c2C2CCNCC2)cc1C	.	.	6.1*	.	i	.
O=C(Nc1cc(S(=O)(=O)Nc2ccccc2Cl)ccc1O)c1sc2cc(Cl)ccc2c1Cl	15	8	0.7	0.85	28	0.92
Fc1ccc(CNC(=S)Nc2cccc(Cl)c2)cc1	-138	7	1.2	2.4*	-24	0.93
O=C(N/N=C/c1ccc(O)cc1)c1cc(-c2ccc3c(c2)OCO3)n[nH]1	14	36*	0.9	0.86	11	0.65
COCCN(C(=O)Cc1cccs1)C(C(=O)NCc1ccc(OC)cc1)c1ccc(C(C)C)cc1 (stereo unspecified)	-24	-13	2.1*	1.2	-115	1.1
CCn1c2ccccc2c2cc(NC(=O)C3CCN(S(=O)(=O)c4cccs4)CC3)ccc21	-196	-14	1.3	3*	-33	1.1
S=C(NCCCc1ccccc1)Nc1ccccc1Cl	-163	-4	1	2.6*	3	1
COc1ccc(CNC(=O)Nc2cccc3ccccc23)cc1	-106	5	1.2	2.1*	-21	0.95
O=[N+]([O-])c1cncc([N+](=O)[O-])c1Nc1cccc(O)c1	0	9	.	1	.	0.91
Cc1ccc(C(=O)N/C(=C/c2ccc(Cl)cc2)C(=O)Nc2cccc(C(=O)O)c2)cc1	-8	21	2.2*	1.1	-119	0.79
CC(C)/C(C=O)=C(/NC1CCCCC1)c1ccccc1	-3	1	.	1	.	0.99
Cc1ccc(C(=O)NCC(=O)NCc2ccc(Cl)cc2)s1	1	2	.	0.99	.	0.97
Oc1ccc(/C=N/Nc2ncnc3nc[nH]c23)cc1	23	-45	.	0.77	.	1.4
CCN(CC)c1ccc(S(=O)(=O)N2CCOCC2)cc1NC(=O)CSC(=S)N1CCCC1	12	4	.	0.88	.	0.96
CCOC(=O)C1CCN(C(=O)C2(NC(=O)Nc3ccccc3C)CCCCC2)CC1	-7	-21	.	1.1	.	1.2
Cc1c(CCOC(=O)C23CC4CC(CC(C)(C4)C2)C3)sc[n+]1Cc1ccccc1	43*	5	0.6	0.57	36	0.95
CCOc1ccc2nc(NCCCNC(=O)c3cc(OC)c(OC)c(OC)c3)c(C#N)cc2c1	-101	-72	.	2*	.	1.7
CCCCCOc1ccc(CSCCNC(=S)Nc2ccccc2)cc1	-147	-69	1.1	2.5*	-6	1.7
SMILES	mIAP inh	hIAP inh	bIAP activator	mIAP activ	bIAP inh	hIAP activ
O=C(N/N=C/c1ccc(O)cc1)c1cc(C2CC2)[nH]n1	-7	7	.	1.1	.	0.93
COc1cccc(NC(=O)NCCCSC2CCCCC2)c1	-126	12	0.8	2.3*	16	0.89
COc1ccc(CNC[C@@H](CCCCN(C)Cc2ccc(OC)cc2)N2C[C@H](c3ccccc3)N(CCc3ccc(Cl)c(Cl)c3)C(=O)C2=O)cc1	-8	2	6.6*	1.1	i	0.98
S=C(NCc1cccc(Cl)c1)NC1CCCCC1	-147	-29	1	2.5*	5	1.3
O=C(Nc1cccc(C(F)(F)F)c1)Nc1ccc(N2CCCC2)c(S(=O)(=O)Nc2ccccc2Cl)c1	-110	-12	0.7	2.1*	30	1.1
CCOc1ccc(NC(=O)CCC(=O)NNC(=O)COc2ccc(C)cc2Br)cc1	49*	-96	.	0.51	.	2
O=C(Nc1ccc(Cl)cc1)NC1(C(=O)NCCCN2CCOCC2)CCCCC1	-8	0	2.8*	1.1	-176	0.99
CCc1ccc(C(C)NC(=S)NC2CCCCC2)cc1 (stereo unspecified)	-25	8	.	1.2	.	0.92
COC(=O)C1=C(C)NC(C)=C(C(=O)OCC2CCCO2)C1c1cccc(Br)c1 (stereo unspecified)	-5	-10	.	1	.	1.1
CCOCCCNC(=O)c1cn(CC)c2ccc(S(=O)(=O)N3CCCC3)cc2c1=O	-4	3	.	1	.	0.97
CCCN1C2CCCC1CC(NC(=S)Nc1cccc(C)c1)C2 (stereo unspecified)	-26	-35	0.9	1.3	5	1.3
CC(=O)Nc1ccc(C2=NN(c3ccccc3)C(c3cccs3)C2)cc1 (stereo unspecified)	-131	-16	1.3	2.3*	-29	1.2
N#C/C(=C/c1ccc(-c2ccc(S(N)(=O)=O)cc2)o1)C(=O)Nc1ccccc1	28	-5	1	0.72	2	1
Cc1ccc(/C=C2\SC(=S)N(C3CCS(=O)(=O)C3)C2=O)cc1 (stereo unspecified)	14	2	0.8	0.86	19	0.98
O=C(NC(=S)NNC(=O)c1cc2ccccc2cc1O)c1ccco1	35	-124	0.9	0.65	8	2.2*
O=C(Nc1ccc(Cl)c(C(F)(F)F)c1)NC1CC2CCCC(C1)N2C1CC1 (stereo unspecified)	-337	8	.	4.4*	.	0.92
CCO[C@@H]1OC(C(N)=O)=C[C@H](C2CCCCC2)[C@H]1CCCO	45*	-9	.	0.55	.	1.1
CCCN(CCC)C(=O)CSc1nc2n[nH]c(C)c2c(=N)n1-c1ccc(OC)cc1	-28	-10	2.9*	1.3	-190	1.1
COc1ccccc1NC(=O)NCC1CC1(Cl)Cl (stereo unspecified)	-3	-6	.	1	.	1.1
CC1=C(C)C(C)=C(C#N)C(=C(C#N)C#N)N1	-6	7	.	1.1	.	0.93
